These results are taken from ChEMBL document CHEMBL3352503, “An investigation of in vitro cytotoxicity and apoptotic potential of aromatic diselenides” (Bioorg Med Chem Lett, 2014).

The source made the active and inactive calls. The rule behind the calls is not given here.

Test [1] is described as follows: Cytotoxicity against human 786-O cells after 48 hrs by MTT assay. The note with it: 786-0, 48 h. It is filed as functional, cell-based. Background: Tetrazolium dyes change colour on reduction, which living cells bring about.
In test [2] the test system is HT-29. Nature of the test: Cytotoxicity against human HT-29 cells after 48 hrs by MTT assay. It is filed as functional, cell-based. The note with it: HT-29, 48 h.
Test [3] can be described thus: Cytotoxicity against human OVCAR5 cells after 48 hrs by MTT assay. It is filed as functional, cell-based. To be noted: OVCAR-5, 48 h.
Test [4] can be described thus: Cytotoxicity against human PC3 cells after 48 hrs by MTT assay. The class given is functional, cell-based. To be noted: PC-3, 48 h. In a few lines:
(§1)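 Cells grown at 37°C, 5% CO2 with 10% heat-inactivated FBS, penicillin, streptomycin and L-glutamine: HL-60 (suspension) in RPMI-1640, PC-3 in MEM. Seeded 6000 cells/well, exposed 48 h to a range of concentrations (DMSO vehicle, final below 1%). MTT (2.5 mg/mL) added for 4 h, formazan dissolved in DMSO, OD at 540 nm (ref. 620 nm); growth vs untreated cells.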

A short description of test [5]: Cytotoxicity against human HL60 cells after 48 hrs by MTT assay. The note with it: HL-60, 48 h. The class given is functional, cell-based. The method, boiled down:
as §1

The subject of test [6] is HL-60. Nature of the test: Induction of apoptosis in human HL60 cells assessed as nuclear fragmentation at 20 to 30 uM after 24 hrs by fluorescent microscopy. It is filed as functional, cell-based.
Test [7] has as its system HL-60. Nature of the test: Induction of apoptosis in human HL60 cells assessed as chromatin condensation at 20 to 30 uM after 24 hrs by fluorescent microscopy. It is filed as functional, cell-based.
Test [8] relates to HL-60. Nature of the test: Induction of apoptosis in human HL60 cells at 30 uM after 24 hrs by propidium iodide staining-based flow cytometry (reference value: 1.49%). It is filed as functional. A general note: A flow cytometer gives signals particle by particle.
A short description of test [9]: Cell cycle arrest in human HL60 cells assessed as accumulation at G2 phase at 30 uM after 24 hrs by propidium iodide staining-based flow cytometry (reference value: 2.39%). The note with it: HL-60. It is filed as functional.
Test [10] in a line: Cell cycle arrest in human HL60 cells assessed as accumulation at S phase at 30 uM after 24 hrs by propidium iodide staining-based flow cytometry (reference value: 46.82%). It is filed as functional. To be noted: HL-60.
The nature of test [11]: Cell cycle arrest in human HL60 cells assessed as accumulation at G1 phase at 30 uM after 24 hrs by propidium iodide staining-based flow cytometry (reference value: 50.80%). The note with it: HL-60. The class given is functional.
Test [12] deals with HL-60. Nature of the test: Induction of apoptosis in human HL60 cells assessed as loss of mitochondrial membrane potential at 10 uM after 24 hrs by Rhodamine-123 staining-based flow cytometric analysis (reference value: 6%). It is filed as functional.
Test [13] relates to HL-60. Nature of the test: Induction of apoptosis in human HL60 cells assessed as loss of mitochondrial membrane potential after 24 hrs by Rhodamine-123 staining-based flow cytometric analysis. It is filed as functional, cell-based.
Test [14] is described as follows: Cell cycle arrest in human HL60 cells assessed as accumulation at S phase at 10 uM after 24 hrs by propidium iodide staining-based flow cytometry (reference value: 46.82%). The note with it: HL-60. It is filed as functional.
Test [15] concerns HL-60. Nature of the test: Induction of apoptosis in human HL60 cells assessed as loss of mitochondrial membrane potential at 20 uM after 24 hrs by Rhodamine-123 staining-based flow cytometric analysis (reference value: 6%). It is filed as functional.
Test [16] relates to HL-60. Nature of the test: Induction of apoptosis in human HL60 cells at 20 uM after 24 hrs by propidium iodide staining-based flow cytometry (reference value: 1.49%). It is filed as functional.
Test [17] has as its system HL-60. Nature of the test: Induction of apoptosis in human HL60 cells at 10 uM after 24 hrs by propidium iodide staining-based flow cytometry (reference value: 1.49%). It is filed as functional.
Test [18] relates to HL-60. Nature of the test: Induction of apoptosis in human HL60 cells assessed as membrane blebbing at 20 to 30 uM after 24 hrs by fluorescent microscopy. It is filed as functional, cell-based.
Test [19] can be described thus: Cell cycle arrest in human HL60 cells assessed as accumulation at G1 phase at 20 uM after 24 hrs by propidium iodide staining-based flow cytometry (reference value: 50.80%). It is filed as functional. To be noted: HL-60.
Test [20] relates to HL-60. Nature of the test: Cytotoxicity against human HL60 cells by MTT assay. The note with it: TDE = time-dependent effect. It is filed as functional, cell-based. The method, boiled down:
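Cells grown in RPMI-1640 with 10% heat-inactivated FBS at 37 °C, 5% CO₂, seeded at 6000 cells/well and exposed to test material for 48 hr. DMSO vehicle kept below 1% final. MTT (2.5 mg/mL) added for 4 hr, formazan dissolved in DMSO, OD read at 540 nm (reference 620 nm). Growth calculated as treated vs untreated absorbance.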

For test [21], the system named is HL-60. Nature of the test: Induction of apoptosis in human HL60 cells assessed as loss of mitochondrial membrane potential at 30 uM after 24 hrs by Rhodamine-123 staining-based flow cytometric analysis (reference value: 6%). It is filed as functional.
Test [22] can be described thus: Cell cycle arrest in human HL60 cells assessed as accumulation at G1 phase at 10 uM after 24 hrs by propidium iodide staining-based flow cytometry (reference value: 50.80%). The class given is functional. To be noted: HL-60.
The nature of test [23]: Cell cycle arrest in human HL60 cells assessed as accumulation at G2 phase at 10 uM after 24 hrs by propidium iodide staining-based flow cytometry (reference value: 2.39%). It is filed as functional. To be noted: HL-60.
Test [24] in a line: Cell cycle arrest in human HL60 cells assessed as accumulation at S phase at 20 uM after 24 hrs by propidium iodide staining-based flow cytometry (reference value: 46.82%). The class given is functional. To be noted: HL-60.
The nature of test [25]: Cell cycle arrest in human HL60 cells assessed as accumulation at G2 phase at 20 uM after 24 hrs by propidium iodide staining-based flow cytometry (reference value: 2.39%). It is filed as functional. To be noted: HL-60.

In the case of `c1ccc([Se][Se]c2ccccc2)cc1`, the IC50 in test [1] was 38 µM; in [2], 31 µM; in [3] it was 38 µM; in test [4], 42 µM; in [5] it was 32 µM.

Consider `Oc1ccc([Se][Se]c2ccc(O)cc2)cc1`, for which the IC50 came out at 33 µM in test [1]; 37 µM in test [2]; 27 µM in test [3]; 29 µM in test [4]; 13 µM in test [5].

For `CCc1ccccc1[Se][Se]c1ccccc1CC`, the concentration for half-maximal inhibition (IC50) in test [1] turned out to be 42 µM; in test [2], 56 µM; in test [3], 38 µM; in test [4], 43 µM; in test [5] it was 28 µM.

In the case of `Oc1ccccc1[Se][Se]c1ccccc1O`, the IC50 in test [2] is 23 µM; in [3] it was 21 µM; in test [4], 25 µM; in test [5], 14 µM.

Turning to `c1ccc2c([Se][Se]c3cccc4ccccc34)cccc2c1`, the IC50 stood at 32 µM in test [1]; 34 µM in test [2]; 25 µM in test [3]; 40 µM in [4]; 16 µM in [5].

In the case of `COc1ccc([Se][Se]c2ccc(OC)cc2)cc1`, the concentration for half-maximal inhibition (IC50) was found to be 28 µM in [1]; 24 µM in test [2]; 26 µM in [3]; 27 µM in test [4]; 12 µM in [5].

In the case of `c1ccc([Se][Se]c2ccccn2)nc1`, the IC50 in [1] turned out to be 29 µM; in test [2], 30 µM; in test [3], 27 µM; in test [4], 26 µM; in test [5], 28 µM.

As for `OCc1ccc([Se][Se]c2ccc(CO)cc2)cc1`, the IC50 stood at 30 µM in [1]; 27 µM in test [2]; 24 µM in test [3]; 26 µM in [4]; 11 µM in [5].

On to `Cc1ccc([Se][Se]c2ccc(C)cc2)cc1`, for which the IC50 in test [1] stood at 29 µM; in test [2], 37 µM; in [3], 31 µM; in [4] it was 29 µM; in [5], 33 µM.

As for `Cc1cccc(C)c1[Se][Se]c1c(C)cccc1C`, the IC50 in test [1] worked out at 40 µM; in test [2], 35 µM; in [3], 39 µM; in test [4], 33 µM; in test [5], 27 µM.

With `OCc1ccccc1[Se][Se]c1ccccc1CO`, the IC50 in test [1] stood at 27 µM; in test [2] it was 25 µM; in test [3], 16 µM; in test [4], 28 µM; in test [5] it was 14 µM.

As for `FC(F)(F)c1cc([Se][Se]c2cc(C(F)(F)F)cc(C(F)(F)F)c2)cc(C(F)(F)F)c1`, the result in test [6], in test [7] and in test [18] was Active. Moreover, the Activity in test [8] was 23.94%; in test [9], 0%; in test [10], 53.9%; in test [11], 46.1%; in test [12] it was 11%; in test [13] it was “Dose-dependent effect”. Besides, the Activity in test [14] was determined as 48.4%; in test [15], 20%; in test [16] it was 5.65%; in test [17] it was 2.45%; in test [19] it was 50.8%; in test [21], 58%. Moreover, the Activity in [22] came to 49.7%; in test [23] it was 1.93%; in test [24] it was 45.5%; in test [25], 3.78%. The IC50 came to 24 µM in [1]; 21 µM in test [2]; 20 µM in [3]; 13 µM in test [4]; 8 µM in test [5]. Moreover, the inhibition entry in test [20] is “tde”.

On to `Cc1cc(C)cc([Se][Se]c2cc(C)cc(C)c2)c1`, for which the IC50 is 33 µM in test [1]; 36 µM in test [2]; 34 µM in [3]; 30 µM in test [4]; 23 µM in [5].

The term IC50 denotes the concentration that inhibits the measured activity by half. Lower therefore signals inhibition by little substance.
